CHOP inh: blocks CHOP induction under ER stress. CHO-K1 CHOP-promoter luciferase, tunicamycin-induced, 15-18 h. inhibition, % at 10 µM. 220,000 compounds, 3.8% hits. AID 2732;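 active means compounds that reduced the stress-induced luciferase reporter signal by more than about 70% of percent inhibition, limit read from the data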
UPR XBP1 act: activators of adaptive arm of unfolded protein response (XBP1) | CHO-XBP1 luciferase reporter, IRE1-XBP1 UPR activation, luminescence; percent of tunicamycin response, DMSO as zero | activation, % at 20 µM | 330,000 compounds, 0.33% hits;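 active means versus positive control, 20 µM dose yields 30% or more activation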
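Material: CHO-XBP1 cells stably carrying IRE1-XBP1-driven luciferase reporter | Medium: F12 with 10% serum | Compound dosing: 20 µM single concentration, DMSO 1% | Incubation: Overnight seeding at 37 °C, 6 h compound treatment at 37 °C | Detection: Steady-Glo luminescence read | Read-out basis: % activation of reporter signal versus tunicamycin and DMSO controls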
VLA-4 inh: inhibition in a human VLA-4 binding assay; inhibition, % (about 7 µM as worked out from the volumes in the protocol); VLA-4 expressing cells, ligand binding flow cytometry; 330,000 compounds, 0.2% hits; AID 2557; in the data active means inhibition above about 50%
UPR CHOP act: activators of apoptotic arm of unfolded protein response (CHOP). AID 449763. 330,000 compounds, 0.34% hits. CHO-CHOP luciferase reporter, UPR activation, luminescence; percent of tunicamycin response over DMSO baseline. activation, % at 10 µM;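 active means at 10 µM dose, activation of 40% or more, normalized to positive control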
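assay system = CHO CHOP reporter cells | amount = 500 CHO-CHOP cells per well | buffer or medium = F12 with 10% FBS | incubation = 16-18 h cell attachment, then 6 h compound exposure, 37 °C | detection = luminescence read with Steady-Glo | read-out = percent activation relative to tunicamycin control | controls = tunicamycin high control, DMSO low control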
Beta2AR agonist: agonists of human beta-2 adrenergic receptor inducing internalization. P07550. Am2.2-beta2AR cells, FAP receptor internalization, flow cytometry. response, % (test concentration not listed). 340,000 compounds, 0.43% hits;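 active means response above a set limit, near 3 SD of response in nonfluorescent compounds, cut at about 42% in these data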
Target sequence (P07550 whole entry, looked up): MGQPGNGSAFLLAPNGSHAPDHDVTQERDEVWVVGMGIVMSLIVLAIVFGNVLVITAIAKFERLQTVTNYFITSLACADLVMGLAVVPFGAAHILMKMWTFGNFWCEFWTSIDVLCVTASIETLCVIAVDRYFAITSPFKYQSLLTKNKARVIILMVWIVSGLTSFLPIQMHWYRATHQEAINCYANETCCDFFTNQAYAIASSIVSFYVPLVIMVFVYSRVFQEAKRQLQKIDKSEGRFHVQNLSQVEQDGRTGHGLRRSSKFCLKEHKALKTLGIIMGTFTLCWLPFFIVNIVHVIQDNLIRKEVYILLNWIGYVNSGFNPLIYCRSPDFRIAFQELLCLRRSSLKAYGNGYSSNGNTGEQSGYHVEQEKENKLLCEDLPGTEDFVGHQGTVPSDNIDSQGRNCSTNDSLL
Hits are given with their value. The full list was thinned out, with hits kept by preference.

Results for Clc1ccc2c(c1)C(c1ccccc1Cl)=NCc1nnc(N3CCN(CCSc4ccccc4)CC3)n1-2 ?
CHOP inh: inactive; UPR XBP1 act: inactive; VLA-4 inh: inactive; UPR CHOP act: inactive; Beta2AR agonist: inactive

How did CC12NC(Cc3ccccc31)c1ccccc12 (centres undefined) do in these assays?
CHOP inh: inactive

Results for Cc1ccc2c(c1)CC1(CN2C)C(=O)NC(=O)N(CCc2ccccc2)C1=O (centres undefined) ?
CHOP inh: 91.4; UPR XBP1 act: inactive; VLA-4 inh: inactive; UPR CHOP act: inactive; Beta2AR agonist: inactive

Results for CCCCn1c(NC(=O)c2ccc(Br)o2)c(C(=O)OCC)c2nc3ccccc3nc21 ?
CHOP inh: inactive; UPR XBP1 act: 61.6; VLA-4 inh: inactive; UPR CHOP act: inactive; Beta2AR agonist: inactive

What do the screens show for `CCOC(=O)Cc1csc(NC(=O)c2c(O)c3ccccc3n(CCC(C)C)c2=O)n1`?
CHOP inh: 89; UPR XBP1 act: inactive; VLA-4 inh: inactive; UPR CHOP act: inactive; Beta2AR agonist: inactive

What do the screens show for `Nc1c(C(=O)NCCN2CCOCC2)c2nc3ccccc3nc2n1Cc1ccco1`?
CHOP inh: inactive; UPR XBP1 act: inactive; VLA-4 inh: inactive; UPR CHOP act: inactive; Beta2AR agonist: inactive

Results for O=c1[nH]c(=O)n(Cc2ccccc2)c(O)c1/C=C1\C=Nc2ccccc21 ?
CHOP inh: 83.0; UPR XBP1 act: inactive; VLA-4 inh: inactive; UPR CHOP act: inactive; Beta2AR agonist: inactive

Results for CC1CN1P(=S)(c1ccccc1)N1CC1C (centres undefined) ?
Beta2AR agonist: inactive

What do the screens show for `CC(=O)OC1CCC2(C)C(CCC3C2CC(=O)C2(C)C3CC(N3CC3)C2C(C)=O)C1` (centres undefined)?
Beta2AR agonist: inactive

Results for CN1CCN(c2nc3ccccn3c(=O)c2C=C2C(=O)N(C)C(=O)N(C)C2=O)CC1 ?
CHOP inh: inactive; UPR XBP1 act: inactive; VLA-4 inh: inactive; UPR CHOP act: inactive; Beta2AR agonist: inactive

What do the screens show for `C=CCc1cc(C=C2C(=O)N(C)C(=O)N(C)C2=O)cc(OCC)c1OCc1ccccc1`?
CHOP inh: 88.5; UPR XBP1 act: inactive; VLA-4 inh: inactive; UPR CHOP act: inactive; Beta2AR agonist: inactive

What do the screens show for `CCCC(C)C1C(C#N)=C(N)Oc2c1c(=O)oc1ccccc21` (centres undefined)?
CHOP inh: 76; UPR XBP1 act: inactive; VLA-4 inh: inactive; UPR CHOP act: inactive; Beta2AR agonist: inactive

What do the screens show for `Cc1cc2c(C(F)(F)F)cc(=O)oc2c2c1NCCC2`?
CHOP inh: inactive; UPR XBP1 act: inactive; VLA-4 inh: inactive; UPR CHOP act: inactive; Beta2AR agonist: inactive

Results for CCCCCCn1c(=O)c(C(=O)Nc2nc(CC(=O)OCC)cs2)c(O)c2ccccc21 ?
CHOP inh: 84; UPR XBP1 act: inactive; VLA-4 inh: inactive; UPR CHOP act: inactive; Beta2AR agonist: inactive

How did CC(C)c1ccc(N2C(=O)NC(=O)/C(=C/C=C/c3ccco3)C2=O)cc1 do in these assays?
CHOP inh: 103; VLA-4 inh: inactive; Beta2AR agonist: inactive

What do the screens show for `C=CCn1c(O)c(C=Nc2ccc(F)cc2)c(=O)[nH]c1=O`?
UPR XBP1 act: inactive; VLA-4 inh: inactive; UPR CHOP act: inactive; Beta2AR agonist: inactive

Results for CC(N)c1cccc(Cl)c1Cl (centres undefined) ?
CHOP inh: inactive

How did CC1CCCN(C(=O)CCl)C1 (centres undefined) do in these assays?
CHOP inh: inactive; UPR XBP1 act: inactive; VLA-4 inh: 56; UPR CHOP act: inactive; Beta2AR agonist: inactive

How did COc1ccccc1N1CCN(CCc2c[nH]c3cc4c(cc23)OCO4)CC1 do in these assays?
Beta2AR agonist: inactive

What do the screens show for `CCn1cc(C(=O)c2cccs2)c2ccccc21`?
CHOP inh: 77; UPR XBP1 act: inactive; VLA-4 inh: inactive; UPR CHOP act: inactive; Beta2AR agonist: inactive

Results for CCCCN1C(=O)/C(=C/C=C/c2ccco2)C(=O)NC1=S ?
CHOP inh: inactive; Beta2AR agonist: inactive

What do the screens show for `Nc1c(C(=O)NCCN2CCOCC2)c2nc3ccccc3nc2n1Cc1ccccc1`?
CHOP inh: inactive; UPR XBP1 act: inactive; VLA-4 inh: inactive; UPR CHOP act: inactive; Beta2AR agonist: inactive

Results for O=P(O)(O)C(Cl)(Cl)P(=O)(O)O ?
CHOP inh: inactive

How did CC[C@H](C)[C@@H]1O[C@@]2(C=CC1C)CC1C[C@@H](CC=C(C)C(O[C@H]3CC(OC)C(O[C@H]4CC(OC)C(O)C(C)O4)C(C)O3)C(C)C=CC=C3CO[C@@H]4C(O)C(C)=C[C@@H](C(=O)O1)[C@]34O)O2 (some centres undefined) do in these assays?
UPR XBP1 act: 50; VLA-4 inh: inactive; UPR CHOP act: inactive

Results for Cc1ccccc1N1C(=O)NC(=O)/C(=C\c2cc(Br)c(N3CCOCC3)o2)C1=O ?
CHOP inh: 72.3; UPR XBP1 act: inactive; VLA-4 inh: inactive; UPR CHOP act: inactive; Beta2AR agonist: inactive

What do the screens show for `Oc1ccc2c3c1OC1c4oc5ccccc5c4C[C@@]4(O)[C@@H](C2)N(CC2CC2)CC[C@]314` (some centres undefined)?
UPR XBP1 act: inactive; VLA-4 inh: inactive; UPR CHOP act: inactive; Beta2AR agonist: inactive

How did CCC1(CC)C(=O)NC(=O)N(CCc2ccccn2)C1=O do in these assays?
Beta2AR agonist: inactive

How did COc1ccc(N=Cc2c(O)n(CC3CCCO3)c(=O)[nH]c2=O)cc1 (centres undefined) do in these assays?
CHOP inh: inactive; UPR XBP1 act: inactive; VLA-4 inh: inactive; UPR CHOP act: inactive; Beta2AR agonist: inactive

What do the screens show for `Cn1ncnc2c(=O)n(C)c(=O)nc1-2`?
UPR XBP1 act: inactive; VLA-4 inh: inactive; UPR CHOP act: inactive; Beta2AR agonist: 53

What do the screens show for `CCOc1ccc(N=Cc2c(O)n(CCc3ccc(OC)c(OC)c3)c(=O)[nH]c2=O)cc1`?
CHOP inh: 90; UPR XBP1 act: inactive; VLA-4 inh: inactive; UPR CHOP act: inactive; Beta2AR agonist: inactive

Results for O=C(CNC(=O)c1ccc(Br)cc1)Nc1ccc(Br)cc1C(=O)c1ccccc1 ?
CHOP inh: 76.9; UPR XBP1 act: inactive; VLA-4 inh: inactive; UPR CHOP act: inactive; Beta2AR agonist: inactive

Results for CN1C[C@@H](CS(=O)(=O)N(C)C)C[C@@H]2c3cccc4c3c(cn4C)C[C@H]21 ?
CHOP inh: inactive

How did CN(C)C(=O)Oc1ccc2c(c1)O/C(=C\c1cccc(Cl)c1)C2=O do in these assays?
UPR XBP1 act: inactive; VLA-4 inh: inactive; UPR CHOP act: inactive; Beta2AR agonist: 53.3

What do the screens show for `CCCCn1c(O)c(C=NC2CC3CCC2(C)C3(C)C)c(=O)[nH]c1=O` (centres undefined)?
CHOP inh: 95; UPR XBP1 act: inactive; VLA-4 inh: inactive; UPR CHOP act: inactive; Beta2AR agonist: inactive

What do the screens show for `COc1cc2c(cc1OC)CC[N+](C)=C2`?
CHOP inh: inactive; UPR XBP1 act: inactive; VLA-4 inh: inactive; UPR CHOP act: inactive; Beta2AR agonist: 57

Results for COc1ccc(CN2Cc3cnnn3-c3ccccc3C2C#N)cc1 (centres undefined) ?
Beta2AR agonist: inactive
